These results are taken from publication PMC4652583 (Organic letters, 2012).

Series [1] concerns the target T1, Ube1 (Homo sapiens, UniProt P22314).
T1 sequence (P22314 1-1058): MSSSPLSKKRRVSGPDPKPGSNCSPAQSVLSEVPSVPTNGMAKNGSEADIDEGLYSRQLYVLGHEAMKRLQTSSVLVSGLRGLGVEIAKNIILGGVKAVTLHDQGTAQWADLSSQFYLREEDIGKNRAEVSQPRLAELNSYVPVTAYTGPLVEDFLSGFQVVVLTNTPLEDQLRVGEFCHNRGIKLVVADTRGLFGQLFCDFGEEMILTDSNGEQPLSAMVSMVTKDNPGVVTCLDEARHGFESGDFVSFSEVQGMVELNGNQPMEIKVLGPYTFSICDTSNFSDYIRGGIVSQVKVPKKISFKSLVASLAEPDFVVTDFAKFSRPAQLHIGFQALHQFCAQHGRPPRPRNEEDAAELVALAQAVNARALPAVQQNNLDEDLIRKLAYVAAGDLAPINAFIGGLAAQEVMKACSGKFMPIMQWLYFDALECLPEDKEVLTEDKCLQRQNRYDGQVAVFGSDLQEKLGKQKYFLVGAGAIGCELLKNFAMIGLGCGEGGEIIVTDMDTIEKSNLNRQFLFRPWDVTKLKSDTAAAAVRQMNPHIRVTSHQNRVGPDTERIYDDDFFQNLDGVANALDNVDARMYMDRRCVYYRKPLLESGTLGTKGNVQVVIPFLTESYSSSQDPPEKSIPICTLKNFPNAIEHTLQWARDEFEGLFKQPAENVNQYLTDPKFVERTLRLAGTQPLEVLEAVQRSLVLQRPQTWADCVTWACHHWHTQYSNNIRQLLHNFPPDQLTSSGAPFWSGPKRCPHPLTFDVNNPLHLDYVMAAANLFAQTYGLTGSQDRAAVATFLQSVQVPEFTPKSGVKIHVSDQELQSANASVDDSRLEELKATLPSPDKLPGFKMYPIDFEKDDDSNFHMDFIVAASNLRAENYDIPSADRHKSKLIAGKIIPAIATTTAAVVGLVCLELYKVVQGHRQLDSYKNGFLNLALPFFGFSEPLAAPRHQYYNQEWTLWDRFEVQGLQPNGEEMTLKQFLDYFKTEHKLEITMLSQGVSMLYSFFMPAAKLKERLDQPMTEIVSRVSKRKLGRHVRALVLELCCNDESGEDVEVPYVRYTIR
Briefly: Competitive inhibition of UB transfer to Ube1. It is filed as biochemical. Summed up: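 Increasing concentrations of test peptide were incubated with 1 µM UB and reacted with Ube1 (E1). UB~E1 thioester conjugate formed in each reaction was measured by Western blot.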

The next series relates to myeloma and lymphoma. As to conditions: in clinical trials for myeloma and lymphoma; ref [9]; cited from earlier work.
Another series relates to Nedd8 E1. As to conditions: ref [8]; cited from earlier work.
Series [2] addresses T1, Ube1. Briefly: ATP-PPi exchange kinetics catalyzed by Ube1. It is filed as biochemical.
Substrate in series [3]: CC(C)[C@H](N)C(=O)N[C@@H](CCC(N)=O)C(=O)N[C@@H](CCCNC(=N)N)C(=O)N[C@@H](Cc1ccc(O)cc1)C(=O)N[C@@H](Cc1c[nH]c2ccccc12)C(=O)NCC(=O)NCC(=O)O
In words: ATP-PPi exchange kinetics catalyzed by Ube1. It is filed as biochemical, human. As to conditions: other: ATP-PPi exchange catalyzed by Ube1.

Substrate in series [4]: CC(C)[C@H](N)C(=O)N[C@@H](Cc1c[nH]c2ccccc12)C(=O)N[C@@H](CCCNC(=N)N)C(=O)N[C@@H](Cc1ccccc1)C(=O)N[C@@H](Cc1c[nH]cn1)C(=O)NCC(=O)NCC(=O)O
In words: ATP-PPi exchange kinetics catalyzed by Ube1. As to conditions: other: ATP-PPi exchange catalyzed by Ube1. It is filed as biochemical, human.

Ends that are not written are not given here.

In general, IC50 refers to the concentration that gives 50% inhibition. High values mean lower potency, low ones higher potency. As for VWRFHGG [P2], on Ube1 [1], the IC50 was determined as 266 µM.
VQRYWGG [P3] had an IC50 at Ube1 [1] of 172 µM.
For `NS(=O)(=O)OC[C@@H]1C[C@@H](n2ccc3c(N[C@H]4CCc5ccccc54)ncnc32)C[C@@H]1O` [MLN4924], the anticancer activities result in the series with myeloma and lymphoma is given as “promising anticancer activities”. Moreover, the “inhibition of Nedd8 E1” value in the series on Nedd8 E1 is “potent inhibitor of the Nedd8 E1”.
Take VYRFYGG [P4]: the IC50 on Ube1 [1] came to 220 µM.
With VLRLRGG [P1], at Ube1 [1] (at a concentration as high as 1 mM, 1 µM UB, Western blot), the “inhibition of UB loading on E1” value is listed as “cannot significantly inhibit UB loading on E1”. For the same molecule, on Ube1 [2] (ATP-PPi exchange catalyzed by Ube1), the kcat/K1/2 stood at 1.28 M⁻¹ s⁻¹. Besides, the “saturation of Ube1” value at Ube1 [2] (at a concentration as high as 500 µM in the ATP-PPi exchange reaction) is listed as “could not saturate Ube1”.

B1: Ube1 (Homo sapiens) (protein)
chain: MSSSPLSKKRRVSGPDPKPGSNCSPAQSVLSEVPSVPTNGMAKNGSEADIDEGLYSRQLYVLGHEAMKRLQTSSVLVSGLRGLGVEIAKNIILGGVKAVTLHDQGTAQWADLSSQFYLREEDIGKNRAEVSQPRLAELNSYVPVTAYTGPLVEDFLSGFQVVVLTNTPLEDQLRVGEFCHNRGIKLVVADTRGLFGQLFCDFGEEMILTDSNGEQPLSAMVSMVTKDNPGVVTCLDEARHGFESGDFVSFSEVQGMVELNGNQPMEIKVLGPYTFSICDTSNFSDYIRGGIVSQVKVPKKISFKSLVASLAEPDFVVTDFAKFSRPAQLHIGFQALHQFCAQHGRPPRPRNEEDAAELVALAQAVNARALPAVQQNNLDEDLIRKLAYVAAGDLAPINAFIGGLAAQEVMKACSGKFMPIMQWLYFDALECLPEDKEVLTEDKCLQRQNRYDGQVAVFGSDLQEKLGKQKYFLVGAGAIGCELLKNFAMIGLGCGEGGEIIVTDMDTIEKSNLNRQFLFRPWDVTKLKSDTAAAAVRQMNPHIRVTSHQNRVGPDTERIYDDDFFQNLDGVANALDNVDARMYMDRRCVYYRKPLLESGTLGTKGNVQVVIPFLTESYSSSQDPPEKSIPICTLKNFPNAIEHTLQWARDEFEGLFKQPAENVNQYLTDPKFVERTLRLAGTQPLEVLEAVQRSLVLQRPQTWADCVTWACHHWHTQYSNNIRQLLHNFPPDQLTSSGAPFWSGPKRCPHPLTFDVNNPLHLDYVMAAANLFAQTYGLTGSQDRAAVATFLQSVQVPEFTPKSGVKIHVSDQELQSANASVDDSRLEELKATLPSPDKLPGFKMYPIDFEKDDDSNFHMDFIVAASNLRAENYDIPSADRHKSKLIAGKIIPAIATTTAAVVGLVCLELYKVVQGHRQLDSYKNGFLNLALPFFGFSEPLAAPRHQYYNQEWTLWDRFEVQGLQPNGEEMTLKQFLDYFKTEHKLEITMLSQGVSMLYSFFMPAAKLKERLDQPMTEIVSRVSKRKLGRHVRALVLELCCNDESGEDVEVPYVRYTIR
In general, kcat refers to the maximal rate divided by the concentration of active sites. For orientation: kcat/Km means the turnover number divided by the Michaelis constant. As for B1, the kcat in series [3] was 0.162 ± 0.0233 s⁻¹; in series [4], 0.0583 ± 0.01 s⁻¹. The values for the kcat/Km in series [3] and in series [4] were 383 M⁻¹ s⁻¹ and 167 M⁻¹ s⁻¹, respectively.
